Assay results published in ChEMBL document CHEMBL1240464, “Synthesis, structure and in vitro antibacterial activities of new hybrid disinfectants quaternary ammonium compounds: pyridinium and quinolinium stilbene benzenesulfonates” (2010).
Active and inactive are the calls of the source. No cut-off for these calls is given here.

Key:
[1] = system: Staphylococcus aureus; experiment: Antibacterial activity against Staphylococcus aureus TISTR517 at up to 300 ug/ml after 8 to 12 hrs by colorimetric microdilution broth technique; type: functional, organism-based
Procedure, shortened: (§1)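 Broth microdilution in RPMI1640. Bacterial suspension in RPMI1640 is mixed with 1% Alamar Blue. Sample dissolved in DMSO at 25 mg/ml (stock) is added to the first row, then serially diluted two-fold down the plate to 128-fold. Plates are incubated at 37 °C for 8–12 h. MIC is the lowest concentration preventing the Alamar Blue change from blue to red. At least three repeats.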

[2] = system: Shigella sonnei; experiment: Antibacterial activity against Shigella sonnei at up to 300 ug/ml after 8 to 12 hrs by colorimetric microdilution broth technique; type: functional, organism-based; procedure, shortened: as §1
[3] = system: Enterococcus faecalis; experiment: Antibacterial activity against Enterococcus faecalis TISTR459 at up to 300 ug/ml after 8 to 12 hrs by colorimetric microdilution broth technique; type: functional, organism-based; procedure, shortened: as §1
[4] = system: Staphylococcus aureus; experiment: Antibacterial activity against methicillin-resistant Staphylococcus aureus ATCC 43300 after 8 to 12 hrs by colorimetric microdilution broth technique; type: functional
Procedure, shortened: (§2)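 Broth microdilution with a colorimetric read-out. Bacteria were suspended in RPMI1640 with 1% Alamar Blue. Compound was dissolved in DMSO as a 25 mg/ml stock and added to the first row, then serially halved to a 128-fold final dilution. Plates were incubated at 37 °C for 8–12 h. MIC was the lowest concentration preventing the blue-to-red indicator change. Each assay was run at least three times.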

[5] = system: Enterococcus faecalis; experiment: Antibacterial activity against vancomycin-resistant Enterococcus faecalis ATCC 51299 after 8 to 12 hrs by colorimetric microdilution broth technique; type: functional; procedure, shortened: as §2
[6] = system: Bacillus subtilis; experiment: Antibacterial activity against Bacillus subtilis at up to 300 ug/ml after 8 to 12 hrs by colorimetric microdilution broth technique; type: functional, organism-based; procedure, shortened: as §1
[7] = system: Salmonella typhi; experiment: Antibacterial activity against Salmonella typhi at up to 300 ug/ml after 8 to 12 hrs by colorimetric microdilution broth technique; type: functional, organism-based; details: Salmonella enterica subsp. enterica serovar Typhi; procedure, shortened: as §2
[8] = system: Pseudomonas aeruginosa; experiment: Antibacterial activity against Pseudomonas aeruginosa at up to 300 ug/ml after 8 to 12 hrs by colorimetric microdilution broth technique; type: functional, organism-based; procedure, shortened: as §1
[9] = system: Enterococcus faecalis; experiment: Antibacterial activity against vancomycin-resistant Enterococcus faecalis ATCC 51299 at up to 300 ug/ml after 8 to 12 hrs by colorimetric microdilution broth technique; type: functional, organism-based; procedure, shortened: as §2
[10] = system: Pseudomonas aeruginosa; experiment: Antibacterial activity against Pseudomonas aeruginosa after 8 to 12 hrs by colorimetric microdilution broth technique; type: functional; procedure, shortened: as §1
[11] = system: Bacillus subtilis; experiment: Antibacterial activity against Bacillus subtilis after 8 to 12 hrs by colorimetric microdilution broth technique; type: functional; procedure, shortened: as §1
[12] = system: Salmonella typhi; experiment: Antibacterial activity against Salmonella typhi after 8 to 12 hrs by colorimetric microdilution broth technique; type: functional, Salmonella enterica subsp. enterica serovar Typhi; details: Salmonella enterica; procedure, shortened: as §2
[13] = system: Staphylococcus aureus; experiment: Antibacterial activity against Staphylococcus aureus TISTR517 after 8 to 12 hrs by colorimetric microdilution broth technique; type: functional; procedure, shortened: as §1
[14] = system: Enterococcus faecalis; experiment: Antibacterial activity against Enterococcus faecalis TISTR459 after 8 to 12 hrs by colorimetric microdilution broth technique; type: functional; procedure, shortened: as §2
[15] = system: Shigella sonnei; experiment: Antibacterial activity against Shigella sonnei after 8 to 12 hrs by colorimetric microdilution broth technique; type: functional; procedure, shortened: as §1

Row | Structure (SMILES) | MIC [4] [µg/mL] | MIC [5] [µg/mL] | MIC [11] [µg/mL] | MIC [12] [µg/mL] | MIC [14] [µg/mL] | MIC [15] [µg/mL] | further results
1 | CN(C)c1ccc(/C=C/c2cccc[n+]2C)cc1 |  |  |  |  |  |  | MIC [1]: inactive; MIC [2]: inactive; MIC [3]: inactive
2 | CN(C)c1ccc(/C=C/c2cccc[n+]2C)cc1.Nc1ccc(S(=O)(=O)[O-])cc1 | 37.5 | 300 |  |  |  |  | 
3 | CCOc1ccc(/C=C/c2cccc[n+]2C)cc1.Nc1ccc(S(=O)(=O)[O-])cc1 | 75 |  |  |  |  |  | 
4 | CN(C)c1ccc(/C=C/c2cccc[n+]2C)cc1.O=S(=O)([O-])c1ccc(Br)cc1 |  |  |  |  |  |  | MIC [6]: inactive; MIC [7]: inactive; MIC [1]: inactive; MIC [2]: inactive; MIC [8]: inactive; MIC [9]: inactive; MIC [3]: inactive
5 | CCOc1ccc(/C=C/c2cccc[n+]2C)cc1.O=S(=O)([O-])c1ccc(Cl)cc1 | 75 |  |  |  |  |  | 
6 | CN(C)c1ccc(/C=C/c2cccc[n+]2C)cc1.O=S(=O)([O-])c1ccc(Cl)cc1 | 37.5 | 150 | 300 | 300 |  |  | MIC [10]: 300 µg/mL
7 | CN(C)c1ccc(/C=C/c2cccc[n+]2C)cc1.Cc1ccc(S(=O)(=O)[O-])cc1 | 37.5 | 300 | 150 | 300 | 300 | 300 | MIC [10]: 150 µg/mL; MIC [13]: 300 µg/mL
8 | CCOc1ccc(/C=C/c2cccc[n+]2C)cc1.COc1ccc(S(=O)(=O)[O-])cc1 | 150 |  |  |  |  |  | 
9 | CCOc1ccc(/C=C/c2cccc[n+]2C)cc1.O=S(=O)([O-])c1ccc(Br)cc1 [listing 1 of 2 here] | 18.8 |  |  | 300 |  | 300 | 
10 | CCOc1ccc(/C=C/c2ccc3ccccc3[n+]2C)cc1.COc1ccc(S(=O)(=O)[O-])cc1 |  |  |  |  |  |  | MIC [7]: inactive; MIC [1]: inactive; MIC [8]: inactive
11 | CCOc1ccc(/C=C/c2cccc[n+]2C)cc1.O=S(=O)([O-])c1ccc(Br)cc1 [listing 2 of 2 here] |  |  |  |  |  |  | MIC [6]: inactive; MIC [1]: inactive; MIC [8]: inactive; MIC [9]: inactive; MIC [3]: inactive
12 | CN(C)c1ccc(/C=C/c2ccc3ccccc3[n+]2C)cc1.O=S(=O)([O-])c1ccc(Br)cc1 | 2.34 | 2.34 | 2.34 | 300 | 2.34 | 2.34 | MIC [10]: 300 µg/mL; MIC [13]: 2.34 µg/mL
13 | CN(C)c1ccc(C=Cc2cccc[n+]2C)cc1.[I-] | 37.5 | 300 | 300 | 300 | 300 | 300 | MIC [10]: 300 µg/mL; MIC [13]: 300 µg/mL
14 | CCOc1ccc(/C=C/c2cccc[n+]2C)cc1.[I-] | 37.5 |  |  |  |  | 300 | 
15 | CN(C)c1ccc(/C=C/c2cccc[n+]2C)cc1.COc1ccc(S(=O)(=O)[O-])cc1 | 75 | 150 | 150 | 150 | 150 | 150 | MIC [10]: 150 µg/mL; MIC [13]: 150 µg/mL
16 | CCOc1ccc(/C=C/c2ccc3ccccc3[n+]2C)cc1.O=S(=O)([O-])c1ccc(Br)cc1 | 2.34 | 18.8 | 18.8 |  | 37.5 | 75 | MIC [13]: 300 µg/mL
17 | CCOc1ccc(/C=C/c2ccc3ccccc3[n+]2C)cc1 |  |  |  |  |  |  | MIC [7]: inactive; MIC [1]: inactive; MIC [8]: inactive
18 | CN(C)c1ccc(/C=C/c2ccc3ccccc3[n+]2C)cc1.COc1ccc(S(=O)(=O)[O-])cc1 | 2.34 | 150 | 75 |  | 150 | 150 | 
